Assay results published in ChEMBL document CHEMBL4689842, “EUbOPEN Chemogenomics Library wave 1” (2021).

Test system: U2OS
Experiment: Multiplex assay against U2OS
Format: toxicity, cell-based
Settings: human
How it was run: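 Live cells carried four stains from seeding: Hoechst33342, BioTracker Green Microtubule Cytoskeleton Dye, MitoTracker Red and Annexin V Alexa Fluor 680. They were imaged on a CQ1 microscope at 37°C and 5% CO2 after compound addition. Using CellPathfinder machine-learning gating, cells were split into Hoechst high-intensity objects or normal cells, normal cells into healthy, pyknosed or fragmented nuclei, and pyknosed cells into mitotic or apoptotic; tubulin, mitochondrial-mass and membrane-permeability phenotypes are per cents of healthy-nucleus cells.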

[1] = 12 h, 1 µM, compound concentration 1 uM, replicate 1
[2] = 12 h, 1 µM, compound concentration 1 uM, replicate 2
[3] = 12 h, 10 µM, compound concentration 10 uM, replicate 1
[4] = 12 h, 10 µM, compound concentration 10 uM, replicate 2
[5] = 24 h, 1 µM, compound concentration 1 uM, replicate 1
[6] = 24 h, 1 µM, compound concentration 1 uM, replicate 2
[7] = 24 h, 10 µM, compound concentration 10 uM, replicate 1
[8] = 24 h, 10 µM, compound concentration 10 uM, replicate 2

## CCN1CCN(c2ccc(Nc3cc(N(C)C(=O)Nc4c(Cl)c(OC)cc(OC)c4Cl)ncn3)cc2)CC1 [INFIGRATINIB]
[1]
  Population Apoptotic (%): 33%
  Population Fragmented Nuclei (%): 15%
  Population Healthy Nuclei (%): 60%
  Population Hoechst High Intensity Objects (%): 4%
  Population Membrane Permeable-Phenotype (%): 20%
  Population Mitochondria Different-Phenotype (%): 38%
  Population Mitotic Cells (%): 66%
  Population Normal (%): 95%
  Population Pyknosed Nuclei (%): 24%
  Population Tubulin-Different-Phenotype (%): 71%
  Total Cell Count: 142
[2]
  Population Apoptotic (%): 40%
  Population Fragmented Nuclei (%): 26%
  Population Healthy Nuclei (%): 51%
  Population Hoechst High Intensity Objects (%): 10%
  Population Membrane Permeable-Phenotype (%): 21%
  Population Mitochondria Different-Phenotype (%): 55%
  Population Mitotic Cells (%): 59%
  Population Normal (%): 89%
  Population Pyknosed Nuclei (%): 21%
  Population Tubulin-Different-Phenotype (%): 55%
  Total Cell Count: 127
[3]
  Population Apoptotic (%): 50%
  Population Fragmented Nuclei (%): 4%
  Population Healthy Nuclei (%): 87%
  Population Hoechst High Intensity Objects (%): 6%
  Population Membrane Permeable-Phenotype (%): 11%
  Population Mitochondria Different-Phenotype (%): 17%
  Population Mitotic Cells (%): 50%
  Population Normal (%): 93%
  Population Pyknosed Nuclei (%): 7%
  Population Tubulin-Different-Phenotype (%): 18%
  Total Cell Count: 198
[4]
  Population Apoptotic (%): 16%
  Population Fragmented Nuclei (%): 7%
  Population Hoechst High Intensity Objects (%): 13%
  Population Mitochondria Different-Phenotype (%): 18%
  Population Mitotic Cells (%): 83%
  Population Normal (%): 86%
  Population Pyknosed Nuclei (%): 5%
  Population Tubulin-Different-Phenotype (%): 13%
  Total Cell Count: 86
[5]
  Population Apoptotic (%): 49%
  Population Fragmented Nuclei (%): 16%
  Population Healthy Nuclei (%): 44%
  Population Hoechst High Intensity Objects (%): 8%
  Population Membrane Permeable-Phenotype (%): 30%
  Population Mitochondria Different-Phenotype (%): 63%
  Population Mitotic Cells (%): 50%
  Population Normal (%): 91%
  Population Pyknosed Nuclei (%): 38%
  Population Tubulin-Different-Phenotype (%): 81%
  Total Cell Count: 192
[6]
  Population Apoptotic (%): 70%
  Population Fragmented Nuclei (%): 30%
  Population Healthy Nuclei (%): 39%
  Population Hoechst High Intensity Objects (%): 14%
  Population Membrane Permeable-Phenotype (%): 19%
  Population Mitochondria Different-Phenotype (%): 78%
  Population Mitotic Cells (%): 29%
  Population Normal (%): 85%
  Population Pyknosed Nuclei (%): 30%
  Population Tubulin-Different-Phenotype (%): 70%
  Total Cell Count: 151
[7]
  Population Apoptotic (%): 14%
  Population Fragmented Nuclei (%): 5%
  Population Healthy Nuclei (%): 87%
  Population Hoechst High Intensity Objects (%): 2%
  Population Membrane Permeable-Phenotype (%): 15%
  Population Mitochondria Different-Phenotype (%): 14%
  Population Mitotic Cells (%): 85%
  Population Normal (%): 97%
  Population Pyknosed Nuclei (%): 7%
  Population Tubulin-Different-Phenotype (%): 23%
  Total Cell Count: 199
[8]
  Population Apoptotic (%): 27%
  Population Fragmented Nuclei (%): 10%
  Population Healthy Nuclei (%): 81%
  Population Hoechst High Intensity Objects (%): 9%
  Population Membrane Permeable-Phenotype (%): 17%
  Population Mitochondria Different-Phenotype (%): 20%
  Population Mitotic Cells (%): 72%
  Population Normal (%): 90%
  Population Pyknosed Nuclei (%): 8%
  Population Tubulin-Different-Phenotype (%): 11%
  Total Cell Count: 81
